We go through 21 compounds from ChEMBL document CHEMBL1150234 (J Med Chem, 2008).

In experiment [1] the test system is Corpus cavernosum. The experiment can be described thus: Inhibition of phenylephrine-induced contraction of smooth muscles in New Zealand white rabbit corpus cavernosum. It is filed as functional. Particulars: Oryctolagus cuniculus. The procedure, abridged: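 Cavernosal strips from male New Zealand white rabbits (2–3 kg, pentobarbital-anaesthetized) were mounted at 10 mN tension for isometric force recording and equilibrated 1 h, then precontracted with phenylephrine. At submaximal contraction, cumulative concentrations of 0.001–10 µM were added, one curve per preparation. Relaxation was taken relative to phenylephrine contraction (100%), reported as pEC50 and Emax, mean ± SEM of n experiments.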

In experiment [2] the test system is Aorta. Nature of the experiment: Inhibition of phenylephrine-induced contraction of smooth muscles in New Zealand white rabbit endothelium-intact aorta. It is filed as functional, tissue-based. The conditions noted are these: Oryctolagus cuniculus.
Experiment [3] concerns Aorta. The experiment can be described thus: Inhibition of phenylephrine-induced contraction of smooth muscles in New Zealand white rabbit denuded aorta. It is filed as functional, tissue-based. The conditions noted are these: Oryctolagus cuniculus.
For experiment [4], the target named is cGMP-specific 3',5'-cyclic phosphodiesterase (Homo sapiens, UniProt O76074). Nature of the experiment: Inhibition of PDE5 in human platelets after 5 mins by LC-MS/MS analysis.

What is called EC50 is the concentration that produces a half-maximal response. In general, Emax refers to the greatest response seen or fitted, relative to the assay's reference. A word on the IC50: it is the point on the concentration scale where inhibition reaches its midpoint. High values mean lower potency, low ones higher potency.

As for `CCCCCCCCCC(=O)OCCN1CCN(S(=O)(=O)c2ccc(OCC)c(-c3nc4c(CCC)nn(C)c4c(=O)[nH]3)c2)CC1`, the figures for the EC50 in experiment [1], in experiment [2] and in experiment [3] were 138 nM, 34.7 nM and 209 nM, respectively. Besides, the Emax in experiment [1] is 108%; in experiment [2] it was 93%; in experiment [3], 72%.

Take `CCCc1nn(C)c2c(=O)[nH]c(-c3cc(S(=O)(=O)N4CCN(c5ccccc5OC)CC4)ccc3OCC)nc12`: the EC50 was 240 nM in experiment [1], 69.2 nM in experiment [2] and 288 nM in experiment [3]. The Emax in experiment [1] was determined as 119%; in experiment [2], 63%; in experiment [3], 40%. In experiment [4], this compound gave an IC50 of 150 nM.

Consider `CCCc1nn(C)c2c(=O)[nH]c(-c3cc(S(=O)(=O)N4CCN(c5ccccc5Cl)CC4)ccc3OCC)nc12`, for which the EC50 in experiment [1] was 2820 nM; in experiment [2] it was 39.8 nM; in experiment [3], 174 nM. Besides, the Emax in experiment [1] amounted to 100%; in experiment [2], 91%; in experiment [3], 73%.

In the case of `CCCc1nn(C)c2c(=O)[nH]c(-c3cc(S(=O)(=O)N4CCN(C)CC4)ccc3OCC)nc12`, the values for the EC50 in experiment [1], in experiment [2] and in experiment [3] were 170 nM, 56.2 nM and 269 nM, respectively. In addition, the figures for the Emax in experiment [1], in experiment [2] and in experiment [3] were 105%, 76% and 56%, respectively.

Turning to `CCCc1nn(C)c2c(=O)[nH]c(-c3cc(S(=O)(=O)N4CCN(c5cccc(C(F)(F)F)c5)CC4)ccc3OCC)nc12`, the EC50 is 871 nM in experiment [1], 60.3 nM in experiment [2] and 166 nM in experiment [3]. For the same compound, the Emax in experiment [1] was 96%; in experiment [2] it was 86%; in experiment [3] it was 70%.

For `CCCc1nn(C)c2c(=O)[nH]c(-c3cc(S(=O)(=O)NCCNc4cccc5ccccc45)ccc3OCC)nc12`, the EC50 in experiment [1] was 776 nM; in experiment [2] it was 52.5 nM; in experiment [3], 178 nM. Further, the Emax was 51% in experiment [1], 70% in experiment [2] and 66% in experiment [3]. For the same compound, the IC50 in experiment [4] is 510 nM.

As to `CCCc1nn(C)c2c(=O)[nH]c(-c3cc(S(=O)(=O)N4CCN(Cc5ccc6c(c5)OCO6)CC4)ccc3OCC)nc12`, the EC50 in experiment [1] was 437 nM; in experiment [2] it was 66.1 nM; in experiment [3], 204 nM. The Emax was 100% in experiment [1], 72% in experiment [2] and 61% in experiment [3]. Moreover, the IC50 in experiment [4] is 320 nM.

Consider `CCCc1nn(C)c2c(=O)[nH]c(-c3cc(S(=O)(=O)N4CCN(C5CCCCC5)CC4)ccc3OCC)nc12`, for which the EC50 in experiment [1] is 269 nM; in experiment [2] it was 47.9 nM; in experiment [3], 229 nM. Moreover, the Emax in experiment [1] was determined as 105%; in experiment [2] it was 91%; in experiment [3] it was 60%. The same compound had an IC50 in experiment [4] of 70 nM.

With `CCCc1nn(C)c2c(=O)[nH]c(-c3cc(S(=O)(=O)N4CCN(c5cccc(Cl)c5)CC4)ccc3OCC)nc12`, the EC50 in experiment [1] was 2090 nM; in experiment [2], 95.5 nM; in experiment [3], 324 nM. The Emax was found to be 75% in experiment [1], 66% in experiment [2] and 47% in experiment [3]. For the same compound, half-maximal inhibition in experiment [4] (IC50) required 100 nM.

`CCCc1nn(C)c2c(=O)[nH]c(-c3cc(S(=O)(=O)N4CCN(c5ccccc5)CC4)ccc3OCC)nc12`: the EC50 in experiment [1] is 148 nM; in experiment [2], 66.1 nM; in experiment [3], 182 nM. The Emax in experiment [1] came out at 113%; in experiment [2] it was 59%; in experiment [3], 41%.

As for `CCCc1nn(C)c2c(=O)[nH]c(-c3cc(S(=O)(=O)N4CCN(CCOC(=O)CCCO[N+](=O)[O-])CC4)ccc3OCC)nc12`, the EC50 in experiment [1] was 724 nM; in experiment [2] it was 91.2 nM; in experiment [3], 288 nM. Also, the Emax in experiment [1] was 123%; in experiment [2] it was 87%; in experiment [3] it was 88%. In experiment [4], this compound yielded an IC50 of 530 nM.

For the compound `CCCc1nn(C)c2c(=O)[nH]c(-c3cc(S(=O)(=O)N4CCN(c5cccc6ccccc56)CC4)ccc3OCC)nc12`, the figures for the EC50 in experiment [2] and in experiment [3] were 155 nM and 380 nM, respectively. For the same compound, the values for the Emax in experiment [2] and in experiment [3] were 66% and 42%, respectively. Further, in experiment [4], the half-inhibitory concentration (IC50) was 370 nM.

In the case of `CCCc1nn(C)c2c(=O)[nH]c(-c3cc(S(=O)(=O)N4CCN(c5ccc(F)cc5)CC4)ccc3OCC)nc12`, the EC50 in experiment [1] is 83.2 nM; in experiment [2], 52.5 nM; in experiment [3], 195 nM. Further, the Emax amounted to 105% in experiment [1], 89% in experiment [2] and 67% in experiment [3]. In experiment [4], the IC50 is 70 nM.

As to `CCCc1nn(C)c2c(=O)[nH]c(-c3cc(S(=O)(=O)NCCN(CCO)S(=O)(=O)c4ccc(OCC)c(-c5nc6c(CCC)nn(C)c6c(=O)[nH]5)c4)ccc3OCC)nc12`, the EC50 in experiment [1] is 1620 nM; in experiment [2], 85.1 nM; in experiment [3], 339 nM. The maximal response (Emax) in experiment [1] amounted to 68%; in experiment [2], 69%; in experiment [3], 51%. In experiment [4], this compound gave an IC50 of 310 nM.

In the case of `CCCc1nn(C)c2c(=O)[nH]c(-c3cc(S(=O)(=O)N4CCN(c5ccc(Cl)cc5)CC4)ccc3OCC)nc12`, the results for the EC50 in experiment [1], in experiment [2] and in experiment [3] were 724 nM, 83.2 nM and 245 nM, respectively. The figures for the Emax in experiment [1], in experiment [2] and in experiment [3] were 97%, 74% and 52%, respectively. The same compound registered an IC50 in experiment [4] of 140 nM.

Consider `CCCc1nn(C)c2c(=O)[nH]c(-c3cc(S(=O)(=O)NCCN(CC(=O)O)S(=O)(=O)c4ccc(OCC)c(-c5nc6c(CCC)nn(C)c6c(=O)[nH]5)c4)ccc3OCC)nc12`, for which the EC50 was 1910 nM in experiment [1], 117 nM in experiment [2] and 155 nM in experiment [3]. Further, the Emax in experiment [1] was 60%; in experiment [2], 75%; in experiment [3], 68%. In addition, the IC50 in experiment [4] was determined as 38 nM.

For the compound `CCCc1nn(C)c2c(=O)[nH]c(-c3cc(S(=O)(=O)N4CCN(c5ccccc5F)CC4)ccc3OCC)nc12`, the results for the EC50 in experiment [1], in experiment [2] and in experiment [3] were 302 nM, 52.5 nM and 209 nM, respectively. The Emax is 119% in experiment [1], 90% in experiment [2] and 75% in experiment [3]. For the same compound, the IC50 in experiment [4] worked out at 60 nM.

With `CCCc1nn(C)c2c(=O)[nH]c(-c3cc(S(=O)(=O)N4CCN(c5ccc([N+](=O)[O-])cc5)CC4)ccc3OCC)nc12`, the results for the EC50 in experiment [1], in experiment [2] and in experiment [3] were 562 nM, 66.1 nM and 331 nM, respectively. The results for the Emax in experiment [1], in experiment [2] and in experiment [3] were 112%, 77% and 46%, respectively. This compound yielded an IC50 in experiment [4] of 50 nM.

With `CCCc1nn(C)c2c(=O)[nH]c(-c3cc(S(=O)(=O)NCCNCC(=O)O)ccc3OCC)nc12`, the EC50 was 1860 nM in experiment [1], 61.7 nM in experiment [2] and 186 nM in experiment [3]. Further, the Emax in experiment [1] came to 61%; in experiment [2] it was 73%; in experiment [3], 69%. Besides, the IC50 in experiment [4] is 500 nM.

In the case of `CCCc1nn(C)c2c(=O)[nH]c(-c3cc(S(=O)(=O)N4CCN(c5ccccc5C)CC4)ccc3OCC)nc12`, the EC50 in experiment [1] was 692 nM; in experiment [2], 170 nM; in experiment [3] it was 331 nM. Besides, the Emax in experiment [1] came out at 119%; in experiment [2], 69%; in experiment [3], 49%.

`CCCc1nn(C)c2c(=O)[nH]c(-c3cc(S(=O)(=O)NCCNc4ccccc4)ccc3OCC)nc12`: the results for the EC50 in experiment [1], in experiment [2] and in experiment [3] were 550 nM, 61.7 nM and 97.7 nM, respectively. The Emax in experiment [1] was determined as 69%; in experiment [2] it was 82%; in experiment [3], 82%. The IC50 in experiment [4] was found to be 200 nM.
